From publication PMC7092849 (Biochemical and Biophysical Research Communications, 2018)
Entries after “also recorded” stand apart in the source; their conditions may differ. Non-standard residues stand in square brackets, D forms with d. No end group written: not given here. Hyp = O=C(O)[C@@H]1C[C@@H](O)CN1

How the values were obtained:
[1] = system: 3T3 cells; type: cell-based, mouse
[2] = target: the molecule itself; assay: crystal structure
[3] = system: 3T3 cells; assay: Cytotoxicity assay; type: cell-based, mouse; conditions: CCK-8, up to 1 mg/ml, Fig. 4D
In short: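 Mouse fibroblast BALB 3T3 cells were exposed to a recombinant collagen III tandem-repeat protein or collagen-derived peptides at concentrations up to 1000 μg/ml. Viability was read with CCK-8 following the manufacturer's manual. CC50 was the intended read-out.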

| Molecule | cell adhesion activity (relative cell adhesion rate) [1] | stoichiometry N [2] | cytotoxicity [3] |
| --- | --- | --- | --- |
| bovine serum albumin [BSA, reference compound] | no significant adhesion activity | – | – |
| C1P: native hCOL3A1 peptide, Gly483-Pro512 (GERGAPGFRGPAGPNGIPGEKGPAGERGAP) | the most potent cell adhesion activity; also recorded: much stronger cell adhesion activity than that of Type I collagen | – | – |
| P[Hyp]GP[Hyp]GP[Hyp]GFRGPAGPNGIPGP[Hyp]GP[Hyp]GP[Hyp]G [host-guest peptide C3Pa, (Pro-Hyp-Gly)3-FRGPAGPNGIPG-(Pro-Hyp-Gly)3] | – | 3 | – |
| T16: recombinant 480aa protein, 16 tandem repeats of the triple-helix fragment of hCOL3A1, Gly483-Pro512 (C1P) (protein, left off: thioredoxin, end not stated, state not stated) GERGAPGFRGPAGPNGIPGEKGPAGERGAPGERGAPGFRGPAGPNGIPGEKGPAGERGAPGERGAPGFRGPAGPNGIPGEKGPAGERGAPGERGAPGFRGPAGPNGIPGEKGPAGERGAPGERGAPGFRGPAGPNGIPGEKGPAGERGAPGERGAPGFRGPAGPNGIPGEKGPAGERGAPGERGAPGFRGPAGPNGIPGEKGPAGERGAPGERGAPGFRGPAGPNGIPGEKGPAGERGAPGERGAPGFRGPAGPNGIPGEKGPAGERGAPGERGAPGFRGPAGPNGIPGEKGPAGERGAPGERGAPGFRGPAGPNGIPGEKGPAGERGAPGERGAPGFRGPAGPNGIPGEKGPAGERGAPGERGAPGFRGPAGPNGIPGEKGPAGERGAPGERGAPGFRGPAGPNGIPGEKGPAGERGAPGERGAPGFRGPAGPNGIPGEKGPAGERGAPGERGAPGFRGPAGPNGIPGEKGPAGERGAP | very strong cell adhesion activity | – | No obvious cytotoxicity |
